Bioassay records from PubChem.
Shown are actives, neighbours in structure and some others; about 4.5% of the full set was active somewhere.
HCV NS3 hel inh – HCV NS3 helicase inhibition; NS3 helicase DNA unwinding, Cy5 molecular beacon fluorescence; inhibition, % at 10.9 µM; 0.56% of 290,000 active; AID 1800;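 active = inhibition above the mean of all tested compounds plus 3 SD, set per campaign, cut at about 35% in these data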;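 also: 0% = DMSO wells and 100% = thioflavine S control wells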
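Compound dosing – single dose, 10.9 µM nominal final, DMSO 0.8% final · System – NS3 helicase fragment of HCV · Buffer or medium – MOPS pH 6.5, MgCl2, DTT, Tween20, BSA · Signal – Cy5 beacon fluorescence read at start and 1 h · Also added – annealed dual-labelled DNA beacon duplex, ATP-started · Schedule – 1 h at 25 °C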
UPR CHOP act – activators of apoptotic arm of unfolded protein response (CHOP) | CHO-CHOP luciferase reporter, UPR activation, luminescence; percent of tunicamycin response over DMSO baseline | activation, % at 10 µM | 0.34% of 330,000 active;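 active = at 10 µM dose, activation of 40% or more, normalized to positive control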;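 also: 100% = tunicamycin at 10 µg/mL and 0% = DMSO alone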
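Test system: CHO CHOP reporter cells. Input: 500 CHO-CHOP cells per well. Medium: F12 with 10% FBS. Technique: luciferase luminescence. Measure: percent activation relative to tunicamycin control. Dosing: 10 µM compound, 0.5% DMSO. Timing: 16-18 h cell attachment, then 6 h compound exposure, 37 °C.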
XBP1 UPR activ – activators of adaptive arm of unfolded protein response (XBP1) | 0.33% of 330,000 active | activation, % at 20 µM | AID 463104 | CHO-XBP1 luciferase reporter, IRE1-XBP1 UPR activation, luminescence; percent of tunicamycin response, DMSO as zero;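 active = versus positive control, 20 µM dose yields 30% or more activation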;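 also: 100% = tunicamycin at 10 µg/mL and 0% = DMSO only wells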
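Material: CHO cell line with stable XBP1 luciferase reporter; buffer or medium: F12 medium containing 10% fetal bovine serum; compound: single point, 20 µM final compound, 1% DMSO; incubation: 6 h treatment, 37 °C; measured by: glow luminescence from Steady-Glo reagent; evaluation: activation, % of tunicamycin; control set: tunicamycin high, DMSO low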
p97 inhibitor – inhibitors of human p97 ATPase; 0.42% of 220,000 active; AID 1481; P55072; inhibition, % at 8 µM; recombinant p97 ATPase, Kinase-Glo ATP luminescence, 3 h; in the data active = inhibition above about 15%;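 also: 0% = DMSO vehicle and 100% = wells lacking enzyme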
Target sequence (P55072 whole entry, looked up): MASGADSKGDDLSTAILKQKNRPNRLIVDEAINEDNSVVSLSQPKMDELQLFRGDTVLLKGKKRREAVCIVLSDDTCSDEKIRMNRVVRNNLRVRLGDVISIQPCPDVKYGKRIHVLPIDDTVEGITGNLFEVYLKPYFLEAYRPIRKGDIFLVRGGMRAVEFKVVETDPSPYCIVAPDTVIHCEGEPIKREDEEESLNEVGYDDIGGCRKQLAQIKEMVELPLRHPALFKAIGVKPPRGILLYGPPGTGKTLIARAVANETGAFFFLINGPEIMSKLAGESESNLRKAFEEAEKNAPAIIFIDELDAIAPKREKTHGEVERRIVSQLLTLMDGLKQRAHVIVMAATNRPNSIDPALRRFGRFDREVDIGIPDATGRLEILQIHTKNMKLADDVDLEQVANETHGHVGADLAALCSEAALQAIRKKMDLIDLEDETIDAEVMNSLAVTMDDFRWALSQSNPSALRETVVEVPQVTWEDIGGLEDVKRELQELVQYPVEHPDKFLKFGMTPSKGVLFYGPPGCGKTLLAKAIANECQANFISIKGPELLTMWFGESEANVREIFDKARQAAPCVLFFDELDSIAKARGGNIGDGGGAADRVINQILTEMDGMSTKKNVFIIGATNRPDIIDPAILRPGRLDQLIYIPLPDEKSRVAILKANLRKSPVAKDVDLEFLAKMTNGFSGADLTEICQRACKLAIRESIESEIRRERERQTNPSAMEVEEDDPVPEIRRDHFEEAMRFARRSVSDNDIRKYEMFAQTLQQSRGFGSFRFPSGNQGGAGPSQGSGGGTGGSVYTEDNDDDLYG
PfM18AAP inh-1 – PfM18AAP enzyme inhibition. recombinant PfM18AAP, H-Glu-NHMec fluorogenic cleavage. inhibition, % at 7.35 µM. 1.2% of 290,000 active. AID 1822;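 active = inhibition above the campaign mean inhibition over all tested compounds plus 3 SD, cut at about 28% in these data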;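 also: 0% = plate median of test compound wells and 100% = 2 mM ZnCl2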
CHOP inh – CHOP inhibition in unfolded protein response; CHO-K1 CHOP-promoter luciferase, tunicamycin-induced, 15-18 h; 3.8% of 220,000 active; inhibition, % at 10 µM; AID 2732;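 active = compounds that reduced the stress-induced luciferase reporter signal by more than about 70% of percent inhibition, limit read from the data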;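 also: 0% = tunicamycin plus vehicle and 100% = wells without tunicamycin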
PfM18AAP inh-2 – confirmation of Plasmodium falciparum M18 aspartyl aminopeptidase inhibitors; shares compounds with PfM18AAP inh-1; recombinant PfM18AAP, H-Glu-NHMec fluorogenic cleavage; 28% of 2,400 active; inhibition, % at 7.35 µM;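 active = mean inhibition over replicate wells above the hit cutoff set for the earlier primary screen, cut at about 29% in these data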;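 also: 0% = median of test compound wells and 100% = 2 mM ZnCl2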
CTSL1 confirm – Cathepsin L (human) inhibition, confirmation; shares compounds with PfM18AAP inh-1; purified cathepsin L1, Z-Leu-Arg-MCA fluorescence; inhibition, % at 5.96 µM; 2,400 tested, under 10 active;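 active = average inhibition across replicates above the hit cutoff set in the earlier primary screen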;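 also: 0% = median of test compound wells and 100% = Z-Phe-Ala-diazomethylketone 1 µM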
The depositor's hits bear a star; / = no result shown.

SMILES	HCV NS3 hel inh	UPR CHOP act	XBP1 UPR activ	p97 inhibitor	PfM18AAP inh-1	CHOP inh	PfM18AAP inh-2	CTSL1 confirm
CNC[C@H](O)c1ccc(O)c(O)c1	6.0	-1.1	-6.3	-4.4	54.3*	9.1	65.9*	-8.0
CC1C/C(=C/c2cccs2)C(=O)/C(=C/c2cccs2)C1 (configuration not stated)	31.8	0.3	0.7	3.3	2.3	30.1	/	/
O=C(Cn1cnc2ccc(Cl)cc2c1=O)NC1CCS(=O)(=O)C1 (configuration not stated)	/	0.8	-0.7	/	/	/	/	/
O=C(NC1CCC(=O)N(CCOc2ccccc2)CC1)OCc1ccccc1 (configuration not stated)	1.6	1.4	-1.4	/	-14.4	/	/	/
O=C(Nc1ccccc1)Nn1cnnc1	5.1	/	/	/	56.4*	/	40.0*	-3.2
COc1ccc(C2=NN(C(=O)CCC(=O)O)C(c3ccccc3)C2)cc1 (configuration not stated)	2.3	-0.1	-3.6	/	-1.4	/	/	/
COc1ccccc1C1=NOC(Cn2c(NCCOCCO)nc3c2c(=O)n(C)c(=O)n3C)C1 (configuration not stated)	-5.6	1.2	-2.0	-2.1	-8.3	-6.4	/	/
CC[n+]1c(C)sc2c3ccsc3ccc21	11.2	-1.1	-3.5	5.9	55.5*	14.9	8.8	5.5
CCNC(=S)NC(=NCc1cccnc1)Nc1nc(C)cc(C)n1	0.7	3.9	1.1	/	32.2*	/	-12.5	-2.8
O=C(NCCN1CCOCC1)NC1(C(F)(F)F)Oc2ccc(Cl)cc2O1 (configuration not stated)	8.4	/	/	6.5	87.0*	/	88.9*	-3.8
O=C(c1ccco1)N1CCN(C(=O)N2CCCCC2)CC1	-4.1	2.0	1.1	0.2	89.6*	-5.0	-35.0	-3.1
COc1ccc(NC(=O)C2CCC(=O)N2C(=O)OCc2ccccc2)cc1 (configuration not stated)	18.0	0.9	-4.1	/	0.3	/	/	/
COc1ccc(S(=O)(=O)N2CCN(CC(=O)c3ccc(O)c(O)c3)CC2)cc1	0.4	18.1	14.2	/	71.6*	/	40.6*	0.0
COc1cc(C(=O)NC2CCCC(C)C2C)ccc1OCC(=O)N1CCOCC1 (configuration not stated)	/	-1.4	-1.2	/	/	/	/	/
Cc1onc(-c2ccccc2Cl)c1C(=O)N(Cc1ccccc1)C(C)C	-11.5	-1.1	0.4	/	-5.6	/	/	/
Cc1ccc(-c2nc(N/N=C/c3ccncc3)c3ccccc3n2)cc1	1.9	-0.9	-1.1	-60.1	42.7*	81.5*	-69.2	1.3
O=C1CCCc2[nH]c3cccc(/C(=C/c4ccccc4)c4ccccc4)c3c21	-12.3	-1.3	1.9	/	-3.4	/	/	/
COc1ccc(C(=O)n2cnnc2N)cc1	-6.0	1.1	-0.7	1.7	47.9*	3.6	60.6*	0.9
CC(C)(C)NC(=O)C(Cc1ccccc1)N1C(=O)c2ccccc2C1=O (configuration not stated)	-2.7	-0.7	-4.9	/	4.0	/	/	/
Cc1cccc(NC(=S)NC2CCCCC2)n1	9.1	-0.6	-0.9	-2.9	36.2*	25.9	7.9	2.0
COc1cc(/C=C(\C#N)C(=O)N2CCOCC2)ccc1OCc1ccccc1	5.9	1.5	5.6	-0.6	3.0	-45.8	/	/
O=C(CNC(=O)c1ccccn1)N=Nc1c(O)[nH]c2ccccc12	-1.7	4.3	5.7	/	50.6*	/	27.9	-0.3
Cc1cc(C)c2c(N)c(C(=O)NCc3ccco3)sc2n1	2.0	0.8	-2.6	3.7	35.6*	9.2	-55.4	-4.0
CCN(CC)C(=O)c1ccc2c(c1)N(Cc1ccccc1)C(=O)CS2=O (configuration not stated)	3.3	-2.0	2.1	-8.2	54.5*	1.0	-24.8	-2.9
CSc1ccc(C(=S)N2CCN(CCO)CC2)cc1	-0.8	0.9	-3.5	0.7	32.9*	6.4	7.3	0.0
SMILES	HCV NS3 hel inh	UPR CHOP act	XBP1 UPR activ	p97 inhibitor	PfM18AAP inh-1	CHOP inh	PfM18AAP inh-2	CTSL1 confirm
Cc1cccc(OCc2nnc(SCC(=O)Nc3ccc(C)c(C)c3)o2)c1	1.0	1.8	-2.0	-0.7	0.6	0.1	/	/
CCOC(=O)c1sc(N2C(=O)C(O)=C(C(=O)c3ccco3)C2c2ccco2)nc1C (configuration not stated)	13.1	/	/	/	32.0*	/	-43.4	-1.7
O=C(Nc1nc(-c2cc3ccccc3o2)cs1)c1ccc(S(=O)(=O)N2CCCC2)cc1	-0.5	9.1	1.0	5.3	5.1	59.7	/	/
Cc1ccc(S(=O)(=O)NNC(=S)NC(=O)c2ccc([N+](=O)[O-])cc2)cc1	-5.0	-0.1	-1.2	6.3	47.8*	-5.0	-11.3	9.1
Clc1ccc(-n2cccc2/C=N/n2cnnc2)cc1	-15.0	1.3	-1.2	-6.1	40.7*	-7.5	-22.1	-6.1
c1ccc(-c2nc(CSc3nnc(-c4cccs4)o3)cs2)cc1	-8.3	-0.1	1.9	3.5	2.6	-25.5	/	/
CCN1CCN(C(=S)c2ccc(Cl)c(Cl)c2)CC1	-3.9	0.3	-1.0	-3.6	45.0*	-19.5	5.6	-0.3
COc1cc(/C=N/N2C(=O)CSC2=S)cc(Br)c1O	9.3	/	/	-2.8	26.6	3.9	/	/
CCc1ccc2c(c1)C(=O)c1ccccc1C2=O	11.9	4.1	7.1	-4.9	-2.4	37.0	/	/
Cc1cc(SCC(=O)c2ccc(O)c(O)c2)nc2ccccc12	17.5	-1.2	2.9	12.2	46.3*	2.3	21.2	2.9
Clc1ccc(CNc2ccc3nnc(-c4ccccc4)n3n2)cc1	0.2	1.7	-0.6	4.4	-3.6	65.7	/	/
CCOc1ccc(C(=O)n2cnnc2N)cc1	2.5	-1.3	-2.3	4.5	48.3*	-25.8	56.4*	1.0
CCC(=O)Nc1cccc(-c2cnc3ccccc3n2)c1	1.6	4.1	7.2	-4.6	-6.1	3.8	/	/
CCC(C)N(C)C1CCN(C(=S)Nc2cccc(SC)c2)CC1 (configuration not stated)	23.2	0.8	0.8	-3.3	41.2*	-2.7	-20.8	1.3
Cc1ccc(NC(=O)c2noc(C(C)C)c2[N+](=O)[O-])cc1	8.4	3.9	8.1	-2.6	-7.7	8.3	/	/
COc1cccc(N2CCN(C(=S)Nc3ccccc3)CC2)c1	-0.9	3.2	-0.9	/	5.0	/	/	/
COCc1c(C(=O)OC/C(O)=C(\C#N)c2nc3ccccc3[nH]2)oc2ccccc12	-5.5	-0.1	1.9	3.9	-0.3	-7.6	/	/
CC(C)(C)c1nnc(N/N=C/c2ccc(Br)cc2)n(N)c1=O	7.1	5.0	4.3	-5.3	42.7*	33.4	-38.0	1.6
